According to ChEMBL document CHEMBL3085773, “A general method for making peptide therapeutics resistant to serine protease degradation: application to dipeptidyl peptidase IV substrates” (J Med Chem, 2013):
Values belong to the molecule of their own block, whether it stands above or below them. Peptide text beside a SMILES is read from it.

Legend:
[1] = target: DPP4 (dipeptidyl peptidase 4) (Homo sapiens, UniProt P27487); experiment: Metabolic stability in human plasma assessed as half life of DPP4-mediated compound degradation; assay type: ADME
[2] = target: Dipeptidyl peptidase 4 (Sus scrofa, UniProt P22411); experiment: Stability of the compound assessed as porcine DPP4-mediated compound degradation at 0.1 mM measured over 30 mins by reverse-phase HPLC/MS analysis; assay type: ADME; settings: pig, 0.5 h, 100 µM
In short: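 Peptide (0.1 mM) incubated at 37 °C with DPP IV purified from porcine kidney (10 mU/mL) in 50 mM HEPES, 0.14 M NaCl, pH 8.0. Samples taken at set times and quenched with 10% (v/v) 0.1 M HCl. Intact peptide quantified by reverse-phase HPLC-MS and expressed as percent of the time-0 amount.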

[3] = target: Trypsin (Sus scrofa, UniProt P00761); experiment: Stability of the compound assessed as porcine pancreatic trypsin-mediated compound degradation at 0.1 mM after 10 secs by reverse-phase HPLC/MS analysis; assay type: ADME; settings: pig, isolated protein, 10 s, 100 µM
In short: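 Peptide (0.1 mM) incubated at 37 °C with 100 nM purified porcine pancreatic trypsin in 50 mM Tris-HCl, 20 mM CaCl₂, pH 8.0. Timed samples were acid-quenched with 10% (v/v) 0.1 M HCl, then analysed by reverse-phase HPLC-MS. Mean ± range of two independent experiments.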

[4] = target: Chymotrypsinogen A (Bos taurus) (UniProt P00766); experiment: Stability of the compound assessed as bovine pancreatic chymotrypsin-mediated compound degradation at 0.1 mM after 10 secs by reverse-phase HPLC/MS analysis; settings: cow, isolated protein, 10 s, 100 µM
[5] = target: DPP4 (dipeptidyl peptidase 4) (Rattus norvegicus, UniProt P14740); experiment: Metabolic stability in rat serum assessed as half life of DPP4-mediated compound degradation; assay type: ADME, cell-free
[6] = target: Dipeptidyl peptidase 4 (Homo sapiens, UniProt P27487); experiment: Competitive inhibition of human recombinant DPP4 using AP-pNA as substrate preincubated for 30 mins followed by substrate addition measured after 30 mins by spectrophotometric analysis
Dipeptidyl peptidase 4 (Homo sapiens, UniProt P27487), sequence (P27487 whole entry): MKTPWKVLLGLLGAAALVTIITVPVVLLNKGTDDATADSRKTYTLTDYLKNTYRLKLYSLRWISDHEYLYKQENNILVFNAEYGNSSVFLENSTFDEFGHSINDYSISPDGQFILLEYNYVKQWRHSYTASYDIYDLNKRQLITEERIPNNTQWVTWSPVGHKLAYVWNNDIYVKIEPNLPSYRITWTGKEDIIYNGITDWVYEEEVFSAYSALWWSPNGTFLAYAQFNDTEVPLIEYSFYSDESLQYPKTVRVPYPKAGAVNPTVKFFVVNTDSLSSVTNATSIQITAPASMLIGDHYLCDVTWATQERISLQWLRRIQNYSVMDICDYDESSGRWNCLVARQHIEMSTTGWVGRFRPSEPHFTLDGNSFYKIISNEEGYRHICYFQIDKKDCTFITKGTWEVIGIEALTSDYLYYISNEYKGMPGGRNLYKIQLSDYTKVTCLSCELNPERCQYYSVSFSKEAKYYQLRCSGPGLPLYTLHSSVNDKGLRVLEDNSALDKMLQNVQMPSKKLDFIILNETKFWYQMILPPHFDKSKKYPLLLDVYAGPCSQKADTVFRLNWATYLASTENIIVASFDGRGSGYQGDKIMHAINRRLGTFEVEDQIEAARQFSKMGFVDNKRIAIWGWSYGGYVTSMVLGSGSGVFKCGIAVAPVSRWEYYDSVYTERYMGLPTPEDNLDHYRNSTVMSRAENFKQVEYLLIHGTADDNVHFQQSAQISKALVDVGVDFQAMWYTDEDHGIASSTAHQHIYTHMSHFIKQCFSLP

DPP4 (dipeptidyl peptidase 4) (Rattus norvegicus, UniProt P14740), sequence (P14740 whole entry): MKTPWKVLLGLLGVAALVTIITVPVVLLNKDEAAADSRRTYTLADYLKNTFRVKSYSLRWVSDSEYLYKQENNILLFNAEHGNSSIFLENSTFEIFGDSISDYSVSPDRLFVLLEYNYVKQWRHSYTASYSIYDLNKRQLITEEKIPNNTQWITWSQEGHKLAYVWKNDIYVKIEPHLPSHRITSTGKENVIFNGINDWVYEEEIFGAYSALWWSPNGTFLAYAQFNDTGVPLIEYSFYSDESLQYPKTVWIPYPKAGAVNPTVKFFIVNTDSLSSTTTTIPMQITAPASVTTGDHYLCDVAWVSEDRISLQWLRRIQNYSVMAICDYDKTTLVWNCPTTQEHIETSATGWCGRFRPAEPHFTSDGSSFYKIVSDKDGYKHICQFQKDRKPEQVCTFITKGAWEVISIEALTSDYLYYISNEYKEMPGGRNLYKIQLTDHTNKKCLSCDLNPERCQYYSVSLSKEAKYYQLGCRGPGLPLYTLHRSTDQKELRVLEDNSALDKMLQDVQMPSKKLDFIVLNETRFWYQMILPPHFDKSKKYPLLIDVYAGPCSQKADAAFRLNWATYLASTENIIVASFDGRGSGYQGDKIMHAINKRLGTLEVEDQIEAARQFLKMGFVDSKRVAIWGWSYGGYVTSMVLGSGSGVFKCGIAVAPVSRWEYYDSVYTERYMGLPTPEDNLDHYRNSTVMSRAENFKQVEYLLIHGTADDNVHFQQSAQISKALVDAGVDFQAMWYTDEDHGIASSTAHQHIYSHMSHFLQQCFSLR
Trypsin, sequence (P00761 whole entry): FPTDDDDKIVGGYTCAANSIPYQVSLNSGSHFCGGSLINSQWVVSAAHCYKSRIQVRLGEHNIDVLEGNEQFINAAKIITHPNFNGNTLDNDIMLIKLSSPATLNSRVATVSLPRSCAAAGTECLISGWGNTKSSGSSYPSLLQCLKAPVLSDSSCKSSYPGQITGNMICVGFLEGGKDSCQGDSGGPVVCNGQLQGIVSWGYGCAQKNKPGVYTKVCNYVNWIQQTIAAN
Dipeptidyl peptidase 4 (Sus scrofa, UniProt P22411), sequence (P22411 whole entry): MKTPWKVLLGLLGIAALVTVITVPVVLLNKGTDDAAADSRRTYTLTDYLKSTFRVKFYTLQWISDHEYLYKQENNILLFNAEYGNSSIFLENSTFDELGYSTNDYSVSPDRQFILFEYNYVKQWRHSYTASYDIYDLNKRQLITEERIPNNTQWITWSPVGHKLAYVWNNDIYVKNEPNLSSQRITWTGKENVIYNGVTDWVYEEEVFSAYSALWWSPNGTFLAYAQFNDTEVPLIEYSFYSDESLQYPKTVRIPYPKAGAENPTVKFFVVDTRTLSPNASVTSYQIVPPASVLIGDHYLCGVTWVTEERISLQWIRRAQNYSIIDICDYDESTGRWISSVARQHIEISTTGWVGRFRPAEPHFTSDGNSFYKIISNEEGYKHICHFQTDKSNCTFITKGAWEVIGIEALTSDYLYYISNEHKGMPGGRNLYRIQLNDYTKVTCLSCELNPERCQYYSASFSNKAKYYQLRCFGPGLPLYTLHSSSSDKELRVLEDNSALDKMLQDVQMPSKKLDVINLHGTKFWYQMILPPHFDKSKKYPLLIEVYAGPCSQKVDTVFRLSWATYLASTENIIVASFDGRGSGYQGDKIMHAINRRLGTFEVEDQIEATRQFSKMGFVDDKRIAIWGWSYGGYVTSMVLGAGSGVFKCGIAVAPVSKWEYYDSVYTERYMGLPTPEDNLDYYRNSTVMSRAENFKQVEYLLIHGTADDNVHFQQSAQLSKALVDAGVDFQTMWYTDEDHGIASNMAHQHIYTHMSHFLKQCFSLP
DPP4 (dipeptidyl peptidase 4) (Homo sapiens, UniProt P27487), sequence (P27487 whole entry): as the sequence (P27487 whole entry) above

half-life [1]: 15 min
SMILES: CC[C@H](C)[C@H](NC(=O)[C@H](CCCNC(=N)N)NC(=O)[C@H](CC(=O)O)NC(=O)[C@H](CCSC)NC(=O)[C@H](CCCCN)NC(=O)[C@H](CCCNC(=N)N)NC(=O)CNC(=O)[C@H](Cc1ccccc1)NC(=O)[C@H](CS)NC(=O)CNC(=O)[C@H](CO)NC(=O)CNC(=O)[C@H](CCC(N)=O)NC(=O)[C@@H](NC(=O)[C@H](CCSC)NC(=O)[C@H](CCCCN)NC(=O)[C@@H]1CCCN1C(=O)[C@@H](N)CO)C(C)C)C(=O)N[C@@H](CO)C(=O)N[C@@H](CO)C(=O)N[C@@H](CO)C(=O)N[C@@H](CO)C(=O)NCC(=O)N[C@@H](CC(C)C)C(=O)NCC(=O)N[C@@H](CS)C(=O)N[C@@H](CCCCN)C(=O)N[C@H](C(=O)N[C@@H](CC(C)C)C(=O)N[C@@H](CCCNC(=N)N)C(=O)N[C@@H](CCCNC(=N)N)C(=O)N[C@@H](Cc1cnc[nH]1)C(N)=O)C(C)C

SMILES: CC[C@H](C)[C@H](NC(=O)[C@H](Cc1ccccc1)NC(=O)[C@H](CCC(=O)O)NC(=O)[C@H](CCCCN)NC(=O)[C@H](C)NC(=O)[C@H](C)NC(=O)[C@H](CCC(N)=O)NC(=O)CNC(=O)[C@H](CCC(=O)O)NC(=O)[C@H](CC(C)C)NC(=O)[C@H](Cc1ccc(O)cc1)NC(=O)[C@H](CO)NC(=O)[C@H](CO)NC(=O)[C@@H](NC(=O)[C@H](CC(=O)O)NC(=O)[C@H](CO)NC(=O)[C@@H](NC(=O)[C@H](Cc1ccccc1)NC(=O)[C@@H](NC(=O)CNC(=O)[C@H](CCC(=O)O)NC(=O)[C@H](C)NC(=O)[C@@H](N)Cc1c[nH]cn1)[C@@H](C)O)[C@@H](C)O)C(C)C)C(=O)N[C@@H](C)C(=O)N[C@@H](Cc1c[nH]c2ccccc12)C(=O)N[C@@H](CC(C)C)C(=O)N[C@H](C(=O)N[C@@H](CCCCN)C(=O)NCC(=O)N[C@@H](CCCNC(=N)N)C(N)=O)C(C)C
Stability [2]: Stable
Stability [3]: Unstable
Stability [4]: Unstable

half-life [5]: 5 min
Ki [6]: 142 µM
SMILES: CC(C)[C@H](N)C(=O)N1CCC[C@H]1C(=O)N[C@@H](CC(=O)O)C(=O)N1CCC[C@H]1C(=O)N[C@@H](CCCNC(=N)N)C(N)=O (H-VPDPR-NH2)
